# Compound activity deposited in PubChem by several laboratories.
# ANO1 activ: TMEM16A chloride channel activators or potentiators, primary screen, cell-based, HTS. Anoctamin-1 (Mus musculus), Q8BHY3. HEK293 TMEM16A/YFP-H148Q/I152L, iodide quench fluorescence; stronger effect = lower value. B-score at 10 µM. actives 0.3% (n = 340,000). AID 623877, 2012;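 active means fluorescence-ratio B-score plate-corrected deviation score at least 3 library SD below zero, with starting fluorescence score within 5 deviations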;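 further: channel opened by trigger with iodide after compound preincubation; score built on the fluorescence ratio of max minus min over baseline; more negative score means more quench and so TMEM16A activation or potentiation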
# Target sequence (Q8BHY3 whole entry, looked up): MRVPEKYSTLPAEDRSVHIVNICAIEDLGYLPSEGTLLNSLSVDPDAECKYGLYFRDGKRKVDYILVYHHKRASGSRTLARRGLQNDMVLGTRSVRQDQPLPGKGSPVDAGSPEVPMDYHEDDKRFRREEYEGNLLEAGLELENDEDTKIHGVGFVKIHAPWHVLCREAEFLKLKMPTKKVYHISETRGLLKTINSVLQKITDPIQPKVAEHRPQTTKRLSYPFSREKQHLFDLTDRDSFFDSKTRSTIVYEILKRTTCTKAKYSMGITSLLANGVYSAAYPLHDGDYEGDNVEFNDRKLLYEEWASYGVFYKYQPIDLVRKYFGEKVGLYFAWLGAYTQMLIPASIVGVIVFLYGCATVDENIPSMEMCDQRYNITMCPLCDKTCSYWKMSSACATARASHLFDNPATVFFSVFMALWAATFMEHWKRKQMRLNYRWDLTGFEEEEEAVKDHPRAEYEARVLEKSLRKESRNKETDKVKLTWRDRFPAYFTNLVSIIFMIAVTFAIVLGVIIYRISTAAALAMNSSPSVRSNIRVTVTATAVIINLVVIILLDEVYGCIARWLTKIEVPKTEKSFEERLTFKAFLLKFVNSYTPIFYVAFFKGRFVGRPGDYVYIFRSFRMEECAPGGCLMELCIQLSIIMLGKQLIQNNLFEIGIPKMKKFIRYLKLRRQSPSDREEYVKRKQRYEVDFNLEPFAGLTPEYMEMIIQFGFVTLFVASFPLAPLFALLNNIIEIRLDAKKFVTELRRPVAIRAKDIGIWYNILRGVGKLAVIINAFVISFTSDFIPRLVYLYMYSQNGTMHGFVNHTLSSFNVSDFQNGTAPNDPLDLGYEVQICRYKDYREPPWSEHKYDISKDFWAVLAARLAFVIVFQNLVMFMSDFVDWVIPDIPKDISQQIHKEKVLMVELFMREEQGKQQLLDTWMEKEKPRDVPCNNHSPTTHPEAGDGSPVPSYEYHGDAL
# ANO1 block: TMEM16A chloride channel inhibitors, primary screen, cell-based, HTS | normalized B-score (activity score, 25-100; higher = stronger inhibition) at 10 µM | HEK293 TMEM16A/YFP iodide influx fluorescence, ionomycin | Anoctamin-1 (Mus musculus), Q8BHY3 | actives 1.2% (n = 310,000);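 active means ratio plate-corrected score three or more library SD toward inhibition, starting fluorescence score within five deviations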;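 further: score derived from kinetic fluorescence span divided by baseline fluorescence per well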
# MC4R antagonist: MC4R antagonists of cAMP signaling, primary screen, cell-based, TR-FRET, antagonist arm of biased-ligand search | MC4R-expressing cells, MTII-stimulated cAMP, LANCE TR-FRET | Melanocortin receptor 4 (Homo sapiens), P32245 | inhibition, % at 6.5 µM | actives 0.48% (n = 360,000);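 active means inhibition above its plate's cutoff, the mean of tested wells on that plate plus 3 SD, cut at about 29% in these data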;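 further: 0% = Melanotan II alone and 100% = Melanotan II plus saturating MCL0020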
#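 System: U2OS cells stably expressing human melanocortin 4 receptor (MC4R). Reagent: Melanotan II challenge after compound preincubation. Doses: 6.5 µM. Times: 30-min compound, 1-h challenge, 1-h detection, room temperature. Measured by: TR-FRET with Eu-cAMP and labeled anti-cAMP, 671 nm. Replicates: singlicate.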
# beta cell repl: inducers of MIN6 beta-cell proliferation, primary screen, ATP luminescence, uHTS; actives 0.29% (n = 330,000); proliferation, % at 10 µM; AID 2380, 2010; MIN6 cells proliferation, ATPlite luminescence, 48 h; cells starved in 0.2% serum; 100% = growth in 10% serum;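 active means compounds whose signal lies at least 3.5 SD above the mean of all wells on their plate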;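 further: 0% = DMSO-treated cells in low-serum medium and 100% = 10% serum control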
# MC4R ag barr: MC4R agonists recruiting beta-arrestin, primary screen, cell-based, luminescence, agonist arm of biased-ligand search; Melanocortin receptor 4 (Homo sapiens), P32245; U2OS MC4R beta-arrestin complementation; percent of melanotan II response, DMSO zero; activation, % at 8.9 µM; actives 0.98% (n = 360,000); AID 540308, 2011;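 active means activation above a per-plate cutoff, the mean activation of sample wells on that plate plus 3 SD, cut at about 8% in these data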
# HTR2A ag: mouse Htr2a agonists via beta-arrestin recruitment, primary screen, cell-based, luminescence; actives 0.66% (n = 360,000); CHO-K1 mHTR2A beta-arrestin complementation; percent of 30 µM serotonin response; activation, % at 7.6 µM;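 active means activation above a run cutoff, the mean activation of all tested compounds plus 3 SD, cut at about 14% in these data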;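 further: 0% = plate median of compound wells and 100% = 30 µM serotonin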
# TMEM16A reconf: TMEM16A chloride channel inhibitors, confirmation, cell-based, re-confirmation; shares compounds with ANO1 block; HEK293 TMEM16A/YFP-H148Q, iodide quench fluorescence; ionomycin added to raise cell calcium; inhibition, % at 10 µM; actives 39% (n = 2,300);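 active means mean duplicate percent inhibition, scaled so buffer wells are 0 and the reference blocker 100, over three buffer SD above buffer mean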
# TMEM16A Ca cntr: calcium mobilization in TMEM16A/YFP HEK293 cells, confirmation, counter-screen for TMEM16A inhibitor project; shares compounds with ANO1 block; Fluo4 calcium mobilization; calcium response (% of ionomycin), % at 10 µM; actives 2% (n = 2,300); AID 652231, 2013;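 active means duplicate-averaged calcium signal over 20% of the ionomycin maximum, relative to buffer baseline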;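 further: each well's signal is peak minus trough fluorescence divided by its pre-addition baseline; 0% = buffer wells and 100% = ionomycin wells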
# YFP-HEK293 quench: iodide YFP quench changes in parental YFP-HEK293, counter-screen for TMEM16A inhibitor project, cell-based; shares compounds with ANO1 block; ionomycin; YFP ratio F(max-min)/F0 at 10 µM; 2,300 tested, under 10 active; AID 652233, 2013;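 active means yellow fluorescent protein signal ratio exceeding the buffer control mean by over 5 SD of those controls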;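 further: ratio is mean of duplicate wells from kinetic YFP trace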
# ClC-1 rat inh: ClC-1 chloride channel inhibition, selectivity assay for TMEM16A inhibitor project, cell-based, voltage-dependent ClC-1; 2,300 tested, under 10 active; ratio percent, % at 10 µM; shares compounds with ANO1 block; CHO ClC-1-YFP, iodide influx fluorescence quench; iodide control reads 0, buffer control 100;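 active means duplicate-mean ratio percent above the mean of iodide-only control wells, which defines zero, plus 5 of their SD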;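 further: higher percent means stronger block of ClC-1 iodide influx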
# * = called active by the depositor; i = inactive; . = no result shown. In the library only some 3.4% were active in any assay of this set; here they are far more common.
SMILES,ANO1 activ,ANO1 block,MC4R antagonist,beta cell repl,MC4R ag barr,HTR2A ag,TMEM16A reconf,TMEM16A Ca cntr,YFP-HEK293 quench,ClC-1 rat inh
O=C(Nc1ccnn1C1CCN(C(=O)c2cccnc2)CC1)c1cccc(F)c1,.,.,1,.,0,8,.,.,.,.
COc1ccc(S(=O)(=O)Nc2ccccc2C(=O)Nc2nc(-c3ccc(F)cc3)cs2)cc1OC,i,100*,10,0,-3,7,50%*,i,-1.1,-12
O=C(NNC(=S)Nc1ccc(Cl)c(Cl)c1)c1cccc([N+](=O)[O-])c1,i,100*,7,-3,-2,-3,78%*,i,-0.85,-14
Cn1c(SCC(=O)c2ccc3c(c2)OCO3)nnc1C1COc2ccccc2O1 (centres undefined),i,i,12,-5,-1,6,.,.,.,.
CO/N=C/C(c1ncc(C(F)(F)F)cc1Cl)S(=O)(=O)c1ccccc1 (centres undefined),i,i,17,-4,-1,-6,.,.,.,.
CCC(=O)c1cn(CC(=O)Nc2ccc(F)cc2)c2ccccc12,.,.,-5,.,0,3,.,.,.,.
CC(C)(C)OC(=O)[C@H](Cc1ccccc1)NC(=O)c1nc[nH]c1C(=O)N1CCN(C(=O)OC(C)(C)C)CC1,i,i,5,-5,2,8,.,.,.,.
CSc1ccc(C2NC(=O)c3c(sc4c3CCN(C)C4)N2)cc1 (centres undefined),i,i,12,-2,3,5,i,i,-0.53,-6
CN(C)c1ccnc(SCc2ccccc2Cl)c1C#N,i,25*,-6,0,-1,-1,i,i,-0.84,-8
Cc1n[nH]c(C)c1CCOc1ccc(C(C)C)cc1,i,25*,3,-5,3,-4,i,i,-1.1,-18
COc1cc(OC)cc(-c2ncc3ccccn23)c1,i,100*,-2,2,2,-1,i,i,-1,-8
CCC(=NC(C)c1ccccc1)c1c(O)n(C)c(=O)n(C)c1=O (centres undefined),i,100*,-6,-3,-2,11,22%*,i,-0.93,-24
CCc1nc2ccc(C(=O)NC3CCN(Cc4ccccc4)CC3)cn2c1N(C)Cc1ccc(N(C)C)cc1,.,.,-2,.,0,-1,.,.,.,.
CN(Cc1ccccc1)C(=O)COc1cc(=O)n(C)c2ccccc12,i,i,9,0,0,-7,i,i,-0.85,-4
CCNC(=O)CC1C(=O)N(c2ccc(F)cc2)C(=O)N1Cc1ccccn1 (centres undefined),i,100*,1,-2,-2,-2,i,i,-1,-8
C=C(C)COc1ccc(-c2ncncc2-c2ccccc2OC)c(O)c1,i,i,11,1,3,-4,.,.,.,.
O=c1[nH]c2ccccc2nc1/C=C/c1ccc(F)cc1,i,i,6,-3,-1,1,i,i,-1.1,23
O=Cc1c[nH]c2ccc(OCc3ccccc3)cc12,i,.,2,-2,-1,0,.,.,.,.
O=C(NCc1ccco1)C1C(=O)Nc2ccccc2C(=O)N1C1CCCCC1 (centres undefined),.,.,.,.,.,1,.,.,.,.
COc1ccc(Cl)cc1NC(=O)c1cccc([N+](=O)[O-])c1O,i,.,-3,.,-3,-5,.,.,.,.
O=C(NCc1ccco1)C1CC(O)CN1C(=O)Nc1ccccc1 (centres undefined),i,i,0,0,-1,-3,.,.,.,.
CC[C@]12c3[nH]c4ccc(Cl)cc4c3CCN1C(=O)[C@@H](CC(=O)NC/C=C(\C)CCC=C(C)C)C[C@@H]2C(=O)N1CCN(C(=O)c2ccco2)CC1,.,.,6,.,1,2,.,.,.,.
CC(C)(C)N(Cc1ccccc1)C(=O)CN1C(=O)c2ccccc2S1(=O)=O,i,.,16,1,-1,6,.,.,.,.
Cc1ccc(S(=O)(=O)N2C[C@H]3N(C(=O)OC(C)C)N(C(=O)OC(C)C)C[C@H](OC(=O)NCC4CCCCC4)[C@@]3(O)C2)cc1,.,.,8,.,4,-3,.,.,.,.
CCOc1ccc(N2C(=O)CC(NCC#N)C2=O)cc1 (centres undefined),i,25*,4,-2,-2,4,i,i,-1.1,-5
SMILES,ANO1 activ,ANO1 block,MC4R antagonist,beta cell repl,MC4R ag barr,HTR2A ag,TMEM16A reconf,TMEM16A Ca cntr,YFP-HEK293 quench,ClC-1 rat inh
O=C(NCc1ccc(N2CCCC2=O)cc1)Nc1cccc(Cl)c1,i,25*,7,-3,0,-3,i,i,-1.1,-6
COC(=O)c1ccc(OCC(=O)Nc2ccsc2C(=O)OC)cc1,i,i,20,-1,6,3,.,.,.,.
COc1cc(NS(=O)(=O)c2ccc(N/C=C(\C#N)c3nc4cc(Cl)ccc4o3)cc2)nc(OC)n1,i,100*,27,-6,3,-1,i,i,-0.97,-18
COc1ccc(Cn2nnnc2C(c2cccs2)N2CCCCCC2)cc1 (centres undefined),i,100*,1,-5,3,-2,i,i,-0.98,-9
Cc1ccccc1OCc1nc2ccccc2c(=O)n1/N=C/c1cn[nH]c1-c1ccc(Br)cc1,i,i,1,0,1,-2,.,.,.,.
Cc1c(CCC(=O)NCCCC(=O)O)c(=O)oc2cc3oc4c(c3cc12)CCCC4,i,i,11,-1,0,-7,.,.,.,.
O=C(NCc1cccc(OC(F)(F)F)c1)c1cccc2c1C(=O)c1ccc(-c3ccc(F)cc3OCc3ccccc3)cc1S2(=O)=O,i,.,4,-4,-2,-11,.,.,.,.
CCSc1nnc(NC(=O)CSc2nccn2-c2cccc(C)c2C)s1,.,25*,.,1,.,.,i,i,-0.98,-12
